# Measurements taken from ChEMBL document CHEMBL3351375, “Propyphenazone-based analogues as prodrugs and selective cyclooxygenase-2 inhibitors” (ACS Med Chem Lett, 2014).
# Calls of active or inactive are those of the source. The rule behind the calls is not given here.
# Key:
# Mus musculus [1] = assay: Analgesic activity in mouse assessed as protection against acetic acid-induced abdominal constriction dosed 1 hr before acetic acid challenge measured for 20 mins post acetic acid challenge
# Mus musculus [2] = assay: Anti-inflammatory activity in Swiss mouse model of carrageenan-induced paw edema assessed as reduction in paw swelling at 50 mg/kg, sc dosed 30 mins before carrageenan challenge measured at 1 to 4 hrs post carrageenan challenge by mercury plethysmometry; assay type: functional, organism-based; design: dose 50 mg/kg
# Summary of the method: (§1)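 In a mouse carrageenan paw edema model, compounds were given subcutaneously as pretreatment before the carrageenan injection. Swelling of the injected paw was measured with a mercury plethysmometer at 1, 2, 3 and 4 h. Activity was expressed as reduction in swelling relative to control.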
# [3] = target: T1, Prostaglandin G/H synthase 1 (Ovis aries) (UniProt P05979); assay: Inhibition of purified ovine COX1 at saturation drug level pre-treated for 1 hr before 10-acetyl-3,7-dihydroxyphenoxazin substrate addition in absence of porcine liver esterase by fluorescence assay
# T1 sequence (whole entry): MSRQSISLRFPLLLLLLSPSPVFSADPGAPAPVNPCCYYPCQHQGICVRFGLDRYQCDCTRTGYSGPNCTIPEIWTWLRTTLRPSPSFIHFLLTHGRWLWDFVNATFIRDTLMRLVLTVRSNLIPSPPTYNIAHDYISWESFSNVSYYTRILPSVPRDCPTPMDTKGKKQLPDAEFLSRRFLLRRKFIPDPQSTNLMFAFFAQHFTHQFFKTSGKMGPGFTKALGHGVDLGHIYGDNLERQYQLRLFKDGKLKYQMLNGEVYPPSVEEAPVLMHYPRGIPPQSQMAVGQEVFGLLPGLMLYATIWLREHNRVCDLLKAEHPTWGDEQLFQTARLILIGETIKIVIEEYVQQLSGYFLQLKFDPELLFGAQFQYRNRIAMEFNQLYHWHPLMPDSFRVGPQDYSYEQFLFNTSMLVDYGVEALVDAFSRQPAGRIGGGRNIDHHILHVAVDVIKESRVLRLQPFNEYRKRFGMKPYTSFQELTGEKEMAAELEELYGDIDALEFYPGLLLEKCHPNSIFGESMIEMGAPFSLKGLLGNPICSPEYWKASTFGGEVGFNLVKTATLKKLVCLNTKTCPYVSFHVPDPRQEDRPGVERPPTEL
# Summary of the method: (§2)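 COX1 (ovine) and COX2 (human recombinant) were inhibited, with compound tested both without and with porcine liver esterase added. IC50 (μM) and % inhibition at saturation were reported. COX1 was also tested at a single 160 μM concentration.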
# [4] = target: T2, Prostaglandin G/H synthase 1 (Ovis aries, UniProt P05979); assay: Inhibition of purified ovine COX1 pre-treated for 1 hr before 10-acetyl-3,7-dihydroxyphenoxazin substrate addition in absence of porcine liver esterase by fluorescence assay
# T2 sequence (P05979 whole entry): T1 sequence (whole entry)
# Summary of the method: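 COX1 (ovine) and COX2 (human recombinant) were inhibited, with compound tested both without and with porcine liver esterase added. IC50 (μM) and % inhibition at saturation were reported.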
# [5] = target: T2, Prostaglandin G/H synthase 1; assay: Inhibition of purified ovine COX1 pre-treated for 1 hr before 10-acetyl-3,7-dihydroxyphenoxazin substrate addition in presence of porcine liver esterase by fluorescence assay
# Summary of the method: as §2
# Liver carboxylesterase [6] = target: T3, Liver carboxylesterase (Sus scrofa, UniProt Q29550); assay: Prodrug conversion assessed as half life for porcine liver esterase-mediated prodrug conversion measured every 4 minutes for 100 mins by UV-visible absorption spectroscopy; assay type: ADME; conditions: pig, isolated protein
# T3 sequence (Q29550 whole entry): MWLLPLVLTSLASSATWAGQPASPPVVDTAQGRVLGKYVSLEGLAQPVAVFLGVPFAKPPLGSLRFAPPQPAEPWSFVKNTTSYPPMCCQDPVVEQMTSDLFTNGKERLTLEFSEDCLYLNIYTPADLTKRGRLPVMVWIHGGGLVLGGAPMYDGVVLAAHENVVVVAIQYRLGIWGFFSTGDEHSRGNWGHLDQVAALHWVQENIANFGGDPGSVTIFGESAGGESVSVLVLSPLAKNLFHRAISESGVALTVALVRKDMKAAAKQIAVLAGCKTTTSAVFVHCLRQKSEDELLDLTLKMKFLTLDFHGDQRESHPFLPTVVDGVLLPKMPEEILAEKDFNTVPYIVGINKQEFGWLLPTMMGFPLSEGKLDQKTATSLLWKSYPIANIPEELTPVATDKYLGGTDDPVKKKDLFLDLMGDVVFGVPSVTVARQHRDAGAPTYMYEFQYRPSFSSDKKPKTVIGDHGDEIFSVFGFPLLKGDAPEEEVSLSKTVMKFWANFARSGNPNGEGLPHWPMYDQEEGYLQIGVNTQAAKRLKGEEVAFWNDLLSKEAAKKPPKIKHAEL
# Summary of the method: (§3)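 Compound was incubated with porcine liver esterase at pH 7.5. UV–vis absorption spectra were recorded every 4 min for 100 min after esterase addition. Pseudo-first-order rate constants (s−1) were derived, and half-lives were calculated from them.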
# [7] = target: T1, Prostaglandin G/H synthase 1 (Ovis aries); assay: Inhibition of purified ovine COX1 at saturation drug level pre-treated for 1 hr before 10-acetyl-3,7-dihydroxyphenoxazin substrate addition in presence of porcine liver esterase by fluorescence assay
# Summary of the method: as §2
# [8] = target: T4, Prostaglandin G/H synthase 2 (Homo sapiens, UniProt P35354); assay: Inhibition of human recombinant COX2 pre-treated for 1 hr before 10-acetyl-3,7-dihydroxyphenoxazin substrate addition in presence of porcine liver esterase by fluorescence assay
# T4 sequence (P35354 whole entry): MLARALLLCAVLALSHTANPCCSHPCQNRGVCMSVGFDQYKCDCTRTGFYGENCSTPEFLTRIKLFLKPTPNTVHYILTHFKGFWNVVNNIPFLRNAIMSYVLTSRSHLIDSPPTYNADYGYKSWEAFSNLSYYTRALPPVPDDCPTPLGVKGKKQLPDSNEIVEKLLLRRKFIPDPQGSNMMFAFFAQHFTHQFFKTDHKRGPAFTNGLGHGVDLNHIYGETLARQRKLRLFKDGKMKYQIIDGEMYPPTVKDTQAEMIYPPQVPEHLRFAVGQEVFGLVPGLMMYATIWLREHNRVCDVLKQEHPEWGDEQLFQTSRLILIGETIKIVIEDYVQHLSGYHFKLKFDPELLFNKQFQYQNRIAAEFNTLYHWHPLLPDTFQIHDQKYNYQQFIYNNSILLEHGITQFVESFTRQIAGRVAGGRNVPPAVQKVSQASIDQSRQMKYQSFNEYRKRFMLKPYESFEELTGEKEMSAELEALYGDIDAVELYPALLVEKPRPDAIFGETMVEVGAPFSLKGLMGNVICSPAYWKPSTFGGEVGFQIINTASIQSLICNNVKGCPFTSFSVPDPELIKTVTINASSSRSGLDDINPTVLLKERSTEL
# Summary of the method: as §2
# Mus musculus [9] = assay: Anti-inflammatory activity in Swiss mouse model of carrageenan-induced paw edema assessed as reduction in paw swelling at 50 mg/kg, sc dosed 30 mins before carrageenan challenge measured at 2 to 4 hrs post carrageenan challenge by mercury plethysmometry; assay type: functional, organism-based; design: dose 50 mg/kg
# Summary of the method: as §1
# Liver carboxylesterase [10] = target: T3, Liver carboxylesterase; assay: Prodrug conversion assessed as pseudo-first-order rate constant for porcine liver esterase-mediated prodrug conversion measured every 4 minutes for 100 mins by UV-visible absorption spectroscopy; assay type: ADME; conditions: pig, isolated protein
# Summary of the method: as §3
# Mus musculus [11] = assay: Analgesic activity in mouse assessed as protection against acetic acid-induced abdominal constriction dosed with equimolar mixture of propyphenazone 1 hr before acetic acid challenge measured for 20 mins post acetic acid challenge
# Mus musculus [12] = assay: Anti-inflammatory activity in Swiss mouse model of carrageenan-induced paw edema assessed as reduction in paw swelling at 50 mg/kg, sc dosed 30 mins before carrageenan challenge measured at 120 mins post carrageenan challenge by mercury plethysmometry; assay type: functional, organism-based; design: dose 50 mg/kg
# Summary of the method: as §1
Structure (SMILES),Activity (Mus musculus [1]),Anti-inflammatory activity (Mus musculus [2]),inhibition ([3]; concentration not given here),IC50 ([4]; read-out: IC50),IC50 ([5]; read-out: IC50),t1/2 (Liver carboxylesterase [6]),inhibition ([7]; concentration not given here),inhibition (Mus musculus [9]),K (Liver carboxylesterase [10]),IC50 ([8]; read-out: IC50),further results
Cc1c(C(C)C)c(=O)n(-c2ccccc2)n1C [PROPYPHENAZONE],45%,inactive,,,,,,,,,
CC(C(=O)O)c1cccc(C(=O)c2ccccc2)c1 (stereo unspecified) [KETOPROFEN],66%,Active,100%,0.8 µM,,,,,,,
CC(C)c1c(CN(C)CCc2ccccn2)n(C)n(-c2ccccc2)c1=O,45%,inactive,43%,24 µM,24 µM,Stable,43%,,,,IC50 [8]: Not Active
CC(C)Cc1ccc(C(C)C(=O)OCc2c(C(C)C)c(=O)n(-c3ccccc3)n2C)cc1 (stereo unspecified),95%,,,,4.7 µM,28.8 min,100%,Active,0.0004 s⁻¹,1.3 µM,inhibition [3]: inactive; IC50 [4]: Not Active
Cc1c(N)c(=O)n(-c2ccccc2)n1C [AMPYRONE],45%,,100%,26 µM,,,,,,,Activity (Mus musculus [11]): 35%
CC(C)c1c(COC(=O)C(C)c2cccc(C(=O)c3ccccc3)c2)n(C)n(-c2ccccc2)c1=O (stereo unspecified),73%,,43%,0.2 µM,0.48 µM,38.5 min,100%,Active,0.0003 s⁻¹,2.2 µM,
CC(C)Cc1ccc(C(C)C(=O)O)cc1 (stereo unspecified),,Active,,,,,,,,,
CC(C)c1c(COC(=O)Cc2ccccc2Nc2c(Cl)cccc2Cl)n(C)n(-c2ccccc2)c1=O,87%,,29%,7.1 µM,0.25 µM,11.5 min,100%,Active,0.001 s⁻¹,9.9 µM,
Cc1c(NCc2c(C(C)C)c(=O)n(-c3ccccc3)n2C)c(=O)n(-c2ccccc2)n1C [BISFENAZONE],100%,,,,,Stable,,,,,IC50 [5]: Not Active; inhibition (Mus musculus [12]): Active; inhibition [7]: inactive; inhibition [3]: inactive; IC50 [4]: Not Active
O=C(O)Cc1ccccc1Nc1c(Cl)cccc1Cl [DICLOFENAC],63%,Active,100%,,,,,,,,
